The list is not random: actives were taken first. Their share in the collection is about 0.79%.
bIAP activator: increases bovine intestinal alkaline phosphatase activity; 200,000 tested, 0.17% active; purified bovine IAP, CDP-star luminescence, 30 min; stronger effect = higher value; fold of DMSO-control signal, blank-subtracted; activation factor at 20 µM;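 active = activation factor of 2 or more at 20 µM, a signal rise over negative controls twice the positive control's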
bIAP inhibitor: blocks bovine intestinal alkaline phosphatase activity | inhibition, % at 20 µM | 190,000 tested, under 10 active | purified bovine IAP, CDP-star luminescence, 30 min;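 active = over 50% inhibition of intestinal alkaline phosphatase at 20 µM in the single-dose screen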
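System: purified bovine intestinal alkaline phosphatase (IAP) enzyme; Input: IAP diluted 1/65,000,000 in the well; Measured by: CDP-star luminescence signal; Compound dosing: 20 µM single dose; Incubation: 30 min reaction at room temperature.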
hIAP block: human IAP inhibition; 330,000 tested, 0.12% active; inhibition, % at 10 µM; AID 2544; purified IAP, CDP-Star luminescence, 30 min; P09923;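 active = inhibition reaching a set limit with compound at 10 µM in the primary screen, cut at about 35% in these data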;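 also: plate controls were DMSO wells with enzyme for no effect and no-enzyme buffer wells for full effect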
Target sequence (P09923 whole entry, looked up): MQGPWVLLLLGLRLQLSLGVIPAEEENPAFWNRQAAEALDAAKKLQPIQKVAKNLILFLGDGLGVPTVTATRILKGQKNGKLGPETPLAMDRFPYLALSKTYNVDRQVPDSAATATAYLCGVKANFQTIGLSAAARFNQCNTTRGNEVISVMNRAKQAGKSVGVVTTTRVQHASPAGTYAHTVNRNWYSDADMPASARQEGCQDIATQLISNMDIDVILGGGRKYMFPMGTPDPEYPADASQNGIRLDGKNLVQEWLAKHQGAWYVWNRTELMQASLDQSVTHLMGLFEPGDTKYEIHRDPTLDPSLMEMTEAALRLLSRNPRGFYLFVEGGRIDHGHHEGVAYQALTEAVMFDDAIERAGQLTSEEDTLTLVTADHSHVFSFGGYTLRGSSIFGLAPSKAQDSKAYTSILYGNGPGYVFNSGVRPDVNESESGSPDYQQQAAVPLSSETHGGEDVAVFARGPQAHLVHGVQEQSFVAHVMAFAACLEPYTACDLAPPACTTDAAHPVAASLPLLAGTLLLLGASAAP
mIAP inh: blocks mouse intestinal alkaline phosphatase. purified mouse IAP, CDP-Star luminescence, 30 min. inhibition, % at 10 µM. 330,000 tested, 0.2% active. AID 2806;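 active = inhibition of at least 40% at 10 µM in the primary screen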;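 also: plate controls were DMSO with enzyme for no effect and no enzyme wells for full effect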
hIAP activ: increases human intestinal alkaline phosphatase activity; purified human IAP, CDP-Star luminescence, 30 min; stronger effect = higher value; 1 = vehicle-only enzyme, 0 = enzyme-free background; 330,000 tested, 0.16% active; activation factor at 10 µM;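 active = activation factor of the enzyme at least 2-fold when tested at 20 µM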
mIAP act: mouse IAP activation | muIAP, CDP-Star luminescence, 30 min; stronger effect = higher value; 1 = vehicle-only enzyme signal, 0 = enzyme-free wells | 330,000 tested, 0.24% active | activation factor at 10 µM;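 active = activation factor of at least 2 at 20 µM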
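System: Mouse IAP enzyme | Also added: CDP-Star substrate | Dosing: Compounds dispensed in DMSO | Schedule: 30 min enzyme-substrate-compound incubation at room temperature | Technique: Chemiluminescence readout | Control set: DMSO-only wells and no-enzyme negative control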
mIAP inh conf: mouse IAP inhibition confirmation. purified mouse IAP, CDP-Star luminescence, 30 min. shares compounds with mIAP inh. inhibition, % at 10 µM. 11,000 tested, 4.7% active;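 active = inhibition of at least 40% at 10 µM in either of the two replicates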;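 also: plate controls were DMSO wells with enzyme for no effect and buffer wells lacking enzyme for full effect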
Active calls of the source: *.

For O=C(Nc1ccc(Cl)cc1)Nc1ccc(Cl)c(Cl)c1 the results were hIAP block -17, mIAP inh -227, hIAP activ 1.2, mIAP act 3.3* and mIAP inh conf -127.
Screening CCN1C(=O)/C(=C2\SC(=S)N(NC(=O)c3ccccc3O)C2=O)c2ccccc21 returned hIAP block -75, mIAP inh 51*, hIAP activ 1.8, mIAP act 0.49 and mIAP inh conf 47*.
Cc1ccc(-n2c(SCC(=O)N3CCOCC3)nnc2-c2ccncc2)cc1C was read as hIAP block -7, mIAP inh -5, hIAP activ 1.1 and mIAP act 1.
CC(=O)c1cccc(NC(=O)C2CCCN(S(=O)(=O)c3ccc(F)cc3)C2)c1 (configuration not stated) was read as bIAP activator 0.9, bIAP inhibitor 13, hIAP block -14, mIAP inh -3, hIAP activ 1.1 and mIAP act 1.
O=C(NC(=S)N1CCOCC1)c1cn(-c2ccccc2)nc1-c1ccc(F)cc1 was read as hIAP block -9, mIAP inh -4, hIAP activ 1.1 and mIAP act 1.
COCc1cc(=O)n2[nH]c(-c3ccsc3-n3c(C)ccc3C)cc2n1 was read as bIAP activator 1, bIAP inhibitor 4, hIAP block 10, mIAP inh 56*, hIAP activ 0.91, mIAP act 0.44 and mIAP inh conf 58*.
`O=C(N/N=C/c1ccc(O)c(O)c1)N/N=C/c1ccc(O)c(O)c1` gave hIAP block 20, mIAP inh 49*, hIAP activ 0.8, mIAP act 0.51 and mIAP inh conf 72*.
Cc1ccc(S(=O)(=O)Nc2cccc(/C=C/C(=O)O)c2)cc1 was read as bIAP activator 1, bIAP inhibitor 2, hIAP block -3, mIAP inh -4, hIAP activ 1 and mIAP act 1.
For COc1cc(C[C@@H](C)[C@@H](C)Cc2ccc(O)c(OC)c2)ccc1O the results were hIAP block 6, mIAP inh 11, hIAP activ 0.94 and mIAP act 0.89.
`c1coc(-c2nnc(-c3ccco3)nn2)c1` gave hIAP block -10, mIAP inh 71*, hIAP activ 1.1, mIAP act 0.29 and mIAP inh conf 81*.
COc1ccc(S(=O)(=O)N(C)C[C@H]2Oc3ccc(NC(=O)Nc4ccccc4)cc3C(=O)N([C@H](C)CO)C[C@@H]2C)cc1 was read as hIAP block 2, mIAP inh -208, hIAP activ 0.98, mIAP act 3.1* and mIAP inh conf -115.
Screening Cc1cccnc1Nc1nc(-c2ccc(O)c(O)c2)cs1 returned bIAP activator 0.6, bIAP inhibitor 44, hIAP block 8, mIAP inh 54*, hIAP activ 0.92, mIAP act 0.46 and mIAP inh conf 68*.
For COc1ccc(C2Nc3ccccc3C(=O)N2O)cc1OC (configuration not stated) the results were bIAP activator 1, bIAP inhibitor -3, hIAP block 0, mIAP inh 4, hIAP activ 1 and mIAP act 0.96.
For CCCCn1nc(C(=O)NCC2COc3ccccc3O2)c2ccccc2c1=O (configuration not stated) the results were hIAP block -4, mIAP inh 0, hIAP activ 1 and mIAP act 1.
Cc1cc(-c2ccc(C)c(S(=O)(=O)NCCc3ccc(S(N)(=O)=O)cc3)c2)on1 was read as hIAP block -2, mIAP inh 4, hIAP activ 1 and mIAP act 0.96.
For CC(C)CC(C(=O)Nc1oc(-c2ccco2)c(-c2ccco2)c1C#N)N1C(=O)c2ccccc2C1=O (configuration not stated) the results were bIAP activator 1, bIAP inhibitor -2, hIAP block -11, mIAP inh 45*, hIAP activ 1.1, mIAP act 0.55 and mIAP inh conf 48*.
`Cc1cc(C)cc(NC(=O)COc2coc(CN3CCc4ccccc4C3)cc2=O)c1` gave hIAP block 9, mIAP inh 5, hIAP activ 0.91 and mIAP act 0.95.
O=C(NCC1CCN(Cc2ccccc2F)CC1)Nc1cccc(Br)c1 was read as hIAP block -39, mIAP inh -226, hIAP activ 1.4, mIAP act 3.3* and mIAP inh conf -105.
For O=C(O)/C=C\c1cc2c(cc1[N+](=O)[O-])OCO2 the results were hIAP block -16, mIAP inh 42*, hIAP activ 1.2, mIAP act 0.58 and mIAP inh conf 45*.
`Cc1sc2nc(SCC(=O)Nc3cccc(S(N)(=O)=O)c3)[nH]c(=O)c2c1C` gave hIAP block 3, mIAP inh 51*, hIAP activ 0.97, mIAP act 0.49 and mIAP inh conf 62*.
Cc1onc(-c2ccccc2)c1C(=O)NC1CCC(C)CC1 (configuration not stated) was read as hIAP block -3, mIAP inh -13, hIAP activ 1 and mIAP act 1.1.
CCCOc1c(Br)cc(C(=O)OCC(=O)NC(=O)c2cccn2C)cc1OC was read as hIAP block 6, mIAP inh 0, hIAP activ 0.94 and mIAP act 1.
Cc1cccc(NC(=O)[C@H](Cc2ccccc2)NC(=O)OCc2ccccc2)c1 was read as bIAP activator 1, bIAP inhibitor 0, hIAP block 5, mIAP inh -57, hIAP activ 0.95 and mIAP act 1.6.
For Cc1cc(/C=C2\SC(=S)NC2=O)c(C)n1C the results were bIAP activator 0.8, bIAP inhibitor 20, hIAP block 7, mIAP inh 59*, hIAP activ 0.93, mIAP act 0.41 and mIAP inh conf 62*.
CCOC(=O)C1CCN(S(=O)(=O)c2ccc3c4c(cccc24)C(=O)N3CC)CC1 was read as hIAP block -8, mIAP inh -11, hIAP activ 1.1 and mIAP act 1.1.
For O=C1NC(=Nc2ccccc2)S/C1=C\C=C\c1ccco1 the results were bIAP activator 1, bIAP inhibitor 2, hIAP block 14, mIAP inh 73*, hIAP activ 0.86, mIAP act 0.27 and mIAP inh conf 72*.
O=C1C=C(O)c2c(O)cc(O)c(O)c2C1=O was read as hIAP block 17, mIAP inh 69*, hIAP activ 0.83, mIAP act 0.31 and mIAP inh conf 55*.
`Cc1ccc(C(=O)Nc2nnc(CC(=O)N/N=C/c3ccc(O)c(O)c3)s2)cc1` gave hIAP block 16, mIAP inh 58*, hIAP activ 0.84, mIAP act 0.42 and mIAP inh conf 79*.

High-throughput results from PubChem BioAssay.
